# Test results taken from ChEMBL document CHEMBL3102796.
# What was measured:
# [1] = molecular target: T1, Neuraminidase (Influenza A virus, UniProt B4URF0); assay: Inhibition of Influenza A virus H5N1 neuraminidase using MUNANA as substrate preincubated for 30 mins measured after 2 hrs
# [2] = molecular target: T1, Neuraminidase; assay: Inhibition of Influenza A virus A/Hong Kong/8/1968 (H3N2) neuraminidase using MUNANA as substrate preincubated for 30 mins measured after 2 hrs
# [3] = tested on: Influenza A virus; assay: Antiviral activity against Influenza A virus A/California/07/2009 (H1N1) infected in MDCK cells assessed as reduction in virus plaque formation after 5 days; type: functional, organism-based; conditions: 120 h
# Method in brief: (§1)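 MDCK cells were seeded at 1×10^6 per well and inoculated with virus at confluence. Serial ten-fold dilutions of inhibitor were added in an overlay of serum-free DMEM with 0.6% agarose and 1 µg/mL TPCK-treated trypsin. The overlay was removed after 5 days, and cells were fixed with 70% ethanol and stained with 0.2% crystal violet.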
# [4] = tested on: Influenza A virus; assay: Antiviral activity against Influenza A virus A/Hong Kong/8/1968 (H3N2) infected in MDCK cells assessed as reduction in virus plaque formation after 5 days; type: functional, organism-based; conditions: 120 h; method in brief: as §1
# [5] = molecular target: T1, Neuraminidase; assay: Inhibition of Influenza A virus H3N2 neuraminidase using MUNANA as substrate preincubated for 30 mins measured after 2 hrs
# [6] = molecular target: T1, Neuraminidase; assay: Inhibition of Influenza A virus A/California/07/2009 (H1N1) neuraminidase using MUNANA as substrate preincubated for 30 mins measured after 2 hrs
# T1 sequence (B4URF0 whole entry): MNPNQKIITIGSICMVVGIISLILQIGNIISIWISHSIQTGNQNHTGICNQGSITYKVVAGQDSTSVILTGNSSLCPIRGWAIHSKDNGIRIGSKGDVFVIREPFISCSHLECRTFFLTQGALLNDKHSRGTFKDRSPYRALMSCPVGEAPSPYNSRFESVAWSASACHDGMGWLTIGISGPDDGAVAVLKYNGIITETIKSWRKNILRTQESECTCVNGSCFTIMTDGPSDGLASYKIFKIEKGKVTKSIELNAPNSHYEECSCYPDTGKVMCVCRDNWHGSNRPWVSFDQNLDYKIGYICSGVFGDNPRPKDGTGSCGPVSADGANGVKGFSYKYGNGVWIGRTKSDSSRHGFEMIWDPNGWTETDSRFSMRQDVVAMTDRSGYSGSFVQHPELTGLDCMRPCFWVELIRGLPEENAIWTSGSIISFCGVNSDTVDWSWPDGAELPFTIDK
SMILES,IC50 [1],IC50 [2],IC50 [3],IC50 [4],IC50 [5],IC50 [6]
CC(=O)N[C@H]1[C@H]([C@H](O)[C@H](O)CO)OC(SCCOCCOCCOCCOCCOCCSC2(C(=O)O)C[C@H](N)[C@@H](NC(C)=O)[C@H]([C@H](O)[C@H](O)CO)O2)(C(=O)O)C[C@@H]1N (stereo not given in full),85 µM,33 µM,100 µM,1 µM,216 µM,45 µM
CC(=O)N[C@H]1[C@H]([C@H](O)[C@H](O)CO)OC(SCCOCCOCCOCCSC2(C(=O)O)C[C@H](N)[C@@H](NC(C)=O)[C@H]([C@H](O)[C@H](O)CO)O2)(C(=O)O)C[C@@H]1N (stereo not given in full),28 µM,11 µM,100 µM,1 µM,39 µM,9.8 µM
CC(=O)N[C@H]1[C@H]([C@H](O)[C@H](O)CO)OC(SCCCCCCSC2(C(=O)O)C[C@H](NC(=N)N)[C@@H](NC(C)=O)[C@H]([C@H](O)[C@H](O)CO)O2)(C(=O)O)C[C@@H]1NC(=N)N (stereo not given in full),0.2 µM,0.25 µM,1 µM,0.01 µM,4.2 µM,0.26 µM
CC(=O)N[C@H]1[C@H]([C@H](O)[C@H](O)CO)OC(SCCCCCCS)(C(=O)O)C[C@@H]1N (stereo not given in full),127 µM,64 µM,> 100 µM,10 µM,178 µM,56 µM
CC(=O)N[C@H]1[C@H]([C@H](O)[C@H](O)CO)OC(SCCCCCCCCCCCCSC2(C(=O)O)C[C@H](N)[C@@H](NC(C)=O)[C@H]([C@H](O)[C@H](O)CO)O2)(C(=O)O)C[C@@H]1N (stereo not given in full),31 µM,15 µM,100 µM,1 µM,40 µM,11 µM
CC(=O)N[C@H]1[C@H]([C@H](O)[C@H](O)CO)OC(C(=O)O)=C[C@@H]1NC(=N)N [ZANAMIVIR],,,0.01 µM,0.001 µM,,
CC(=O)N[C@H]1[C@H]([C@H](O)[C@H](O)CO)OC(SCCOCCOCCOCCOCCSC2(C(=O)O)C[C@H](N)[C@@H](NC(C)=O)[C@H]([C@H](O)[C@H](O)CO)O2)(C(=O)O)C[C@@H]1N (stereo not given in full),64 µM,21 µM,100 µM,1 µM,178 µM,36 µM
CC(=O)N[C@H]1[C@H]([C@H](O)[C@H](O)CO)OC(SCCOCCOCCOCCOCCSC2(C(=O)O)C[C@H](NC(=N)N)[C@@H](NC(C)=O)[C@H]([C@H](O)[C@H](O)CO)O2)(C(=O)O)C[C@@H]1NC(=N)N (stereo not given in full),1.1 µM,1 µM,1 µM,0.01 µM,10 µM,1.2 µM
CC(=O)N[C@H]1[C@H]([C@H](O)[C@H](O)CO)OC(SCCCCCCCCCCCCSC2(C(=O)O)C[C@H](NC(=N)N)[C@@H](NC(C)=O)[C@H]([C@H](O)[C@H](O)CO)O2)(C(=O)O)C[C@@H]1NC(=N)N (stereo not given in full),0.73 µM,0.5 µM,1 µM,0.1 µM,12 µM,0.8 µM
CC(=O)N[C@H]1[C@H]([C@H](O)[C@H](O)CO)OC(SCCCCCCSC2(C(=O)O)C[C@H](N)[C@@H](NC(C)=O)[C@H]([C@H](O)[C@H](O)CO)O2)(C(=O)O)C[C@@H]1N (stereo not given in full),20 µM,11.6 µM,100 µM,1 µM,32 µM,9.9 µM
CCOC(=O)C1=C[C@@H](OC(CC)CC)[C@H](NC(C)=O)[C@@H](N)C1 [OSELTAMIVIR],,,0.001 µM,0.001 µM,,
CC(=O)N[C@H]1[C@H]([C@H](O)[C@H](O)CO)OC(SCCOCCOCCOCCSC2(C(=O)O)C[C@H](NC(=N)N)[C@@H](NC(C)=O)[C@H]([C@H](O)[C@H](O)CO)O2)(C(=O)O)C[C@@H]1NC(=N)N (stereo not given in full),2.5 µM,1.78 µM,1 µM,0.1 µM,10 µM,2.4 µM
CC(=O)N[C@H]1[C@H]([C@H](O)[C@H](O)CO)OC(SCCCCCCS)(C(=O)O)C[C@@H]1NC(=N)N (stereo not given in full),0.1 µM,0.55 µM,10 µM,1 µM,1 µM,0.8 µM
